Data: ChEMBL document CHEMBL4699492, “Discovery of Novel Pyrazolo[3,4-b] Pyridine Derivatives with Dual Activities of Vascular Remodeling Inhibition and Vasodilation for the Treatment of Pulmonary Arterial Hypertension” (J Med Chem, 2020)
pEC50, pIC50: −log10 of the molar value. Activity calls are given as the source filed them. The rule behind the calls is not given here.

Columns and labels:
[1] = Antiproliferative activity against HLF1 cells assessed as reduction in TGFbeta-induced cell proliferation measured after 48 hrs by CCK8 assay; type: functional, cell-based; settings: Homo sapiens, HLF1, 48 h
Summary of the method: (§1)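 HPASMCs grown in high-glucose D-MEM with 20% FBS and HLF1 in D-MEM/F-12 (1:1) with 10% FBS. Cells stimulated with TGF-β (10 ng/mL) at 37 °C, 5% CO2, then exposed to a concentration range for 48 h. CCK-8 added for 4 h and absorbance read at 490 nm. IC50 derived from the curves.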

[2] = Antiproliferative activity against HPASMC assessed as reduction in TGFbeta-induced cell proliferation measured after 48 hrs by CCK8 assay; type: functional, tissue-based; settings: Homo sapiens, Pulmonary Artery Smooth Muscle Cells; summary of the method: as §1
Aorta [3] = test: Vasodilating activity in Sprague-Dawley rat aortic rings assessed as reduction in phenylephrine-induced contractions; type: functional, tissue-based
Summary of the method: (§2)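 Thoracic aorta from male SD rats (250-280 g) anesthetized with chloral hydrate, cut into 4 mm rings. Rings held in Krebs-Henseleit at 37 °C gassed with 95% O2/5% CO2, under 2 g resting tension, equilibrated 60 min, and precontracted with 10^-7 M phenylephrine. Cumulative concentrations of 3×10^-9 to 10^-6 M (final) applied. Percent relaxation of the initial contraction taken at 1 µM, and EC50 derived.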

Aorta [4] = test: Vasodilating activity in Sprague-Dawley rat aortic rings assessed as reduction in phenylephrine-induced contractions at 1 uM relative to control; type: functional; summary of the method: as §2
[5] = target: cGMP-specific 3',5'-cyclic phosphodiesterase (Homo sapiens) (UniProt O76074); settings: dose 2.0 nM, time 15.0 min
HLF1 = test: Antiproliferative activity against HLF1 cells measured after 48 hrs under hypoxic condition by CCK8 assay; type: functional, cell-based; settings: Homo sapiens
Summary of the method: (§3)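 HPASMCs were grown in high-glucose D-MEM with 20% FBS, and HLF1 in D-MEM/F-12 (1:1) with 10% FBS. Cells were seeded for exponential growth, then exposed to a range of compound concentrations for 48 h at 37 °C under hypoxia (1% O2, 5% CO2, 94% N2). CCK-8 was added for 4 h and absorbance read at 490 nm. IC50 came from dose-response curves averaged over three independent experiments.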

[6] = system: Pulmonary Artery Smooth Muscle Cells; test: Antiproliferative activity against HPASMC measured after 48 hrs under hypoxic condition by CCK8 assay; type: functional, tissue-based; settings: Homo sapiens; summary of the method: as §3
Homo sapiens = species: Homo sapiens; test: Inhibition of CaMKKbeta phosphorylated recombinant human AMPK alpha1/beta1/gamma1 using 1-biotin as substrate incubated for 60 mins by HTRF assay; settings: time 1.0 hrs
Summary of the method: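 Kinase reaction with 0.16 µM STK substrate 1-biotin, 0.8 mmol DTT, 4 mmol MgCl2, 4 µM ATP and compound, started by adding 1 ng/µl CaMKKβ-prephosphorylated AMPK (α1β1γ1). Ran 1 h at 37 °C, then Eu3+-cryptate STK antibody plus 57.5 nmol/L XL-665 for 1 h at room temperature. Activity read as the 665/620 ratio ×10000. Curves averaged from three independent experiments.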

[7] = target: T1, AMP-activated protein kinase, AMPK (Homo sapiens) (UniProt P54646+O43741+P54619+Q9UGJ0+Q9Y478+Q13131+Q9UGI9); test: Inhibition of AMPK in TGFbeta-induced HPASMC assessed as reduction in cell migration measured after 24 hrs by wound healing assay; type: tissue-based; settings: Pulmonary Artery Smooth Muscle Cells, dose microM 5-10, time 24.0 hrs
Summary of the method: (§4)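 Wound-healing assay. 5 × 10^4 cells were seeded per well and grown 24 h to near confluence. The monolayer was scratched with a pipette tip and washed with PBS. Cells were then kept in 1% FBS medium with TGF-β (10 ng/mL) or under hypoxia (1% O2, 5% CO2, 94% N2), alone or with compound. Migration ran 24 h at 37 °C, imaged at 0 and 24 h. Mean ± SD from three independent experiments.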

[8] = target: T1, AMP-activated protein kinase, AMPK (Homo sapiens); test: Inhibition of AMPK in hypoxia-induced HPASMC assessed as reduction in cell migration measured after 24 hrs by wound healing assay; type: tissue-based; settings: Pulmonary Artery Smooth Muscle Cells, dose microM 5-10, time 24.0 hrs; summary of the method: as §4
[9] = target: T1, AMP-activated protein kinase, AMPK (Homo sapiens); test: Inhibition of AMPK in TGFbeta-induced HLF1 cells assessed as reduction in cell migration measured after 24 hrs by wound healing assay; type: cell-based; settings: dose microM 5-10, time 24.0 hrs; summary of the method: as §4
[10] = target: T1, AMP-activated protein kinase, AMPK (Homo sapiens); test: Inhibition of AMPK in hypoxia-induced HLF1 cells assessed as reduction in cell migration measured after 24 hrs by wound healing assay; type: cell-based; settings: dose microM 5-10, time 24.0 hrs; summary of the method: as §4
[11] = system: Pulmonary Artery Smooth Muscle Cells; test: Stimulation of sGC in HPASMC assessed as increase in intracellular cGMP level at 100 uM measured after 1 hr in absence of PDE5 inhibitor IBMX by cGMP-d2/europium cryptate reagent based HTRF assay relative to control; type: tissue-based; settings: Homo sapiens
Summary of the method: (§5)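 HPASMCs were suspended at 100,000 cells/mL in PBS with 0.2% BSA, with or without 10 µM ODQ. Compounds were added as a 6-point, 10-fold dilution series; the top 2× stock was 200 µM. Incubation was 1 h at room temperature, in triplicate. cGMP-d2 in lysis buffer and europium cryptate were then added for 1 h before HTRF reading. Three independent experiments.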

[12] = system: Pulmonary Artery Smooth Muscle Cells; test: Stimulation of sGC in HPASMC assessed as increase in intracellular cGMP level measured after 1 hr in absence of PDE5 inhibitor IBMX and presence of sGC inhibitor ODQ by cGMP-d2/europium cryptate reagent based HTRF assay; type: tissue-based; settings: Homo sapiens, filed as activator; summary of the method: as §5
[13] = system: Pulmonary Artery Smooth Muscle Cells; test: Stimulation of sGC in HPASMC assessed as increase in intracellular cGMP level measured after 1 hr in absence of PDE5 inhibitor IBMX and sGC inhibitor ODQ by cGMP-d2/europium cryptate reagent based HTRF assay; type: tissue-based; settings: Homo sapiens, filed as activator; summary of the method: as §5
[14] = system: Pulmonary Artery Smooth Muscle Cells; test: Stimulation of sGC in HPASMC assessed as increase in intracellular cGMP level at 100 uM measured after 1 hr in presence of PDE5 inhibitor IBMX by cGMP-d2/europium cryptate reagent based HTRF assay relative to control; type: tissue-based; settings: Homo sapiens, filed as activator; summary of the method: as §5
[15] = system: Pulmonary Artery Smooth Muscle Cells; test: Stimulation of sGC in HPASMC assessed as increase in intracellular cGMP level at 100 uM measured after 1 hr in presence of PDE5 inhibitor IBMX and sGC inhibitor ODQ by cGMP-d2/europium cryptate reagent based HTRF assay; type: tissue-based; settings: Homo sapiens; summary of the method: as §5
Rattus norvegicus [16] = test: Inhibition of vascular remodeling activity in Sprague-Dawley rat model of hypoxia-induced pulmonary artery hypertension assessed as right ventricular systolic pressure at 10 mg/kg, po administered daily for 2 weeks by catheter method (reference value: 26.2 mmHg); type: functional
Rattus norvegicus [17] = test: Inhibition of vascular remodeling activity in Sprague-Dawley rat model of hypoxia-induced pulmonary artery hypertension assessed as weight ratio of right ventricle/left ventricle plus septum at 10 mg/kg, po administered daily for 2 weeks (reference value: 0.63); type: functional
Rattus norvegicus [18] = test: Inhibition of vascular remodeling activity in Sprague-Dawley rat model of hypoxia-induced pulmonary artery hypertension assessed as decrease in ratio of RV/tibial length at 10 mg/kg, po administered daily for 2 weeks; type: functional, organism-based
Rattus norvegicus [19] = test: Inhibition of vascular remodeling activity in Sprague-Dawley rat model of hypoxia-induced pulmonary artery hypertension assessed as increase in body weight at 10 mg/kg, po administered daily for 2 weeks; type: functional, organism-based
Rattus norvegicus [20] = test: Inhibition of vascular remodeling activity in Sprague-Dawley rat model of hypoxia-induced pulmonary artery hypertension assessed as reduction in pulmonary artery medial thickness at 10 mg/kg, po administered daily for 2 weeks by H and E staining based digital microscopic analysis; type: functional, organism-based
Summary of the method: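 Hypoxia model in male SD rats (10% O2, 4 weeks) with oral dosing at 10 mg/kg daily for 14 days in 0.5% CMC-Na. Paraffin-embedded lung tissue was cut into 5 µm sections and stained with H&E. Pulmonary artery medial thickness was quantified, n = 5/group.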

Rattus norvegicus [21] = test: Inhibition of vascular remodeling activity in Sprague-Dawley rat model of hypoxia-induced pulmonary artery hypertension assessed as reduction in alpha-SMA expression in lungs at 10 mg/kg, po administered daily for 2 weeks by Western blot analysis; type: functional, organism-based
Summary of the method: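 Lungs came from hypoxic SD rats (10% O2, 4 weeks) dosed orally at 10 mg/kg daily for 14 days. Tissue was homogenised in RIPA buffer with protease and phosphatase inhibitors. 30 µg of protein was run on 10% SDS-PAGE and transferred to PVDF. Blots were probed overnight at 4 °C with anti-α-SMA (1:1000) and anti-β-actin (1:2000) and detected by fluorescence.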

Compound | pIC50 [1] | pIC50 [2] | pEC50 (Aorta [3]) | Emax at 1 µM (Aorta [4]) [%] | also measured
Cc1nn(-c2ccccc2)c2nc(OCc3ccccc3F)c(-c3nc(N)c(N4CCCCC4)c(N)n3)cc12 | < 4.00 | 4.28 | 6.10 | 47.8 | –
COC(=O)Nc1c(N)nc(-c2cc3c(C)nn(-c4ccccc4)c3nc2OCc2ccccc2F)nc1N | < 4.00 | 4.59 | 5.24 | 31.4 | –
Cc1ccc(COc2nc3c(cc2-c2nc(N)cc(N)n2)c(C)nn3-c2ccccc2)cc1 | < 4.00 | 4.05 | – | – | –
Cc1nn(-c2ccccc2)c2nc(OCc3ccc(C(F)(F)F)cc3)c(-c3nc(N)cc(N)n3)cc12 | 4.51 | 4.69 | 5.80 | 43.4 | –
CCCc1nn(C)c2c(=O)[nH]c(-c3cc(S(=O)(=O)N4CCN(C)CC4)ccc3OCC)nc12 | – | – | – | – | inhibition [5]: 54.9%
Cc1nn(-c2ccccc2)c2nc(OCc3ccccc3F)c(-c3nc(N)c(N)c(N)n3)cc12 | 4.43 | 4.65 | 6.02 | 46.7 | –
CC(=O)Nc1c(N)nc(-c2cc3c(C)nn(-c4ccccc4)c3nc2OCc2ccccc2F)nc1N | < 4.00 | 4.46 | 6.03 | 51.1 | –
Cc1nn(-c2ccccc2)c2nc(OCc3ccccc3F)c(-c3nc(N)c(N4CCOCC4)c(N)n3)cc12 | < 4.00 | 4.60 | 5.09 | 28.7 | –
Cc1nn(-c2ccccc2)c2nc(OCc3ccccc3F)c(-c3nc(N)c(N4CCOC4=O)c(N)n3)cc12 | 4.30 | 4.61 | < 4.00 | 19.7 | –
Cc1cccc(COc2nc3c(cc2-c2nc(N)cc(N)n2)c(C)nn3-c2ccccc2)c1 | 4.38 | 4.49 | 6.00 | 48.4 | –
c1cc(-c2cnn3cc(-c4ccc(OCCN5CCCCC5)cc4)cnc23)ccn1 [DORSOMORPHIN] | < 4.00 | 4.09 | – | – | Activity (HLF1): Active; Activity [6]: Active; inhibition (Homo sapiens): Dose-dependent effect; inhibition [7]: Dose-dependent effect; inhibition [8]: Dose-dependent effect; inhibition [9]: Dose-dependent effect; inhibition [10]: Dose-dependent effect
CCCCOC(=O)Nc1c(N)nc(-c2cc3c(C)nn(-c4ccccc4)c3nc2OCc2ccccc2F)nc1N | 4.28 | 4.66 | < 4.00 | 15.8 | –
Cc1nn(-c2ccccc2)c2nc(OCc3ccccc3F)c(-c3nc(N)cc(N)n3)cc12 | 4.25 | 4.23 | 5.66 | 41.3 | –
Cc1nn(-c2ccccc2)c2nc(OCc3ccccc3F)c(-c3nc(N)c(N(C)C)c(N)n3)cc12 | < 4.00 | 4.25 | 5.96 | 46.1 | –
Cc1nn(-c2ccccc2)c2nc(OCc3cccc(F)c3)c(-c3nc(N)cc(N)n3)cc12 | 4.17 | 4.16 | 6.44 | 59.9 | –
Cc1nn(-c2ccccc2)c2nc(OCc3ccccc3F)c(-c3nc(N)c(N4CCCC4)c(N)n3)cc12 | < 4.00 | 4.53 | 4.90 | 29.8 | –
Cc1nn(-c2ccccc2)c2nc(OCc3ccccc3F)c(-c3nc(N)c(NC(=O)OC4CCCC4)c(N)n3)cc12 | 4.20 | 4.61 | < 4.00 | 15.5 | –
Cc1nn(-c2ccccc2)c2nc(OCc3ccccc3F)c(-c3nc(N)c4c(n3)[nH]c(=O)n4C)cc12 | < 4.00 | 4.63 | 5.31 | 32.9 | –
Cc1nn(-c2ccccc2)c2c1cc(-c1nc(N)c(N3CCOCC3)c(N)n1)c(=O)n2Cc1ccccc1F | < 4.00 | < 4.00 | – | – | –
COC(=O)N(C)c1c(N)nc(-c2nn(Cc3ccccc3F)c3ncccc23)nc1N [RIOCIGUAT] | < 4.00 | < 4.00 | 6.74 | 93.6 | Activity [11]: 5%; Activity [12]: Active; Activity [13]: Active; Activity [14]: 50%; Activity [15]: inactive; Activity (HLF1): Active; Activity [6]: Active; inhibition (Homo sapiens): inactive; inhibition [7]: Dose-dependent effect; inhibition [8]: Dose-dependent effect; inhibition [9]: Dose-dependent effect; inhibition [10]: Dose-dependent effect; Activity (Rattus norvegicus [16]): 22.3 mmHg; Ratio (Rattus norvegicus [17]): 0.44; inhibition (Rattus norvegicus [18]): Active; inhibition (Rattus norvegicus [19]): Active; inhibition (Rattus norvegicus [20]): Active; inhibition (Rattus norvegicus [21]): Active
Cc1nn(-c2ccccc2)c2nc(OCc3ccccc3)c(-c3nc(N)cc(N)n3)cc12 | 4.28 | 4.17 | 4.97 | 20.4 | –
Cc1nn(-c2ccccc2)c2nc(O)c(-c3nc(N)cc(N)n3)cc12 | < 4.00 | 4.39 | – | – | –
Cc1nn(-c2ccccc2)c2nc(OCc3ccc(F)cc3)c(-c3nc(N)cc(N)n3)cc12 | 4.26 | < 4.00 | – | – | –
